How the values were obtained:
HL-60 (TB) = assay: cells; assay type: cell-based
M14 = assay: cells; assay type: cell-based
HCT-116 = assay: cells; assay type: cell-based
UACC-62 = assay: cells; assay type: cell-based
[1] = tested on: ERK substrates (p90RSK and ELK) phosphorylation in A375 cells; assay: western blotting of MAPK pathway phosphorylation in A375 cells after EGF; assay type: cell-based, human
Summary of the method: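 A375 cells (1,000,000 per well) were seeded 24 h, then treated with DMSO or test compound (0.5–25 μM) in serum-free medium for 4 or 12 h. Cells were stimulated with 100 nM EGF for 10–15 min, lysed, and 60 μg lysate was blotted. Probes: phospho-p90RSK (Thr573), RSK, phospho-Elk-1 (Ser383), phospho- and total ERK1/2, phospho-JNK (Thr183/Tyr185). Done twice.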

SF-539 = assay: cells; assay type: cell-based
MDA-MB-435 = assay: cells; assay type: cell-based
A375 cells = assay: IncuCyte real time proliferation assay; assay type: cell-based, human; settings: imaged every 1 h for 90 h
Summary of the method: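 Real-time growth: 2000 A375 cells per well adhered for 24 h, then were treated with a range of test compound doses. Phase images were taken on IncuCyte ZOOM (10× objective) every 1 h for 90 h in total. Growth confluence was estimated from the images and plotted.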

[2] = tested on: caspase 3/7 in A375 cells; assay: IncuCyte Caspase 3/7 apoptosis assay; assay type: cell-based, human; settings: doses of 3.7 and 33.3 μM, after 48 and 72 h
Summary of the method: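 2000 A375 cells per well adhered for 24 h, then received test compound doses plus a constant concentration of IncuCyte Caspase-3/7 reagent. Cells were imaged on IncuCyte ZOOM (10× objective) at set time points, and stained cells were counted. Apoptotic cell number was normalized to percentage area confluence at the final time point.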

EKVX = assay: NCI-60 SRB screen, Non-small cell lung cancer; assay type: cell-based, human
A498 = assay: NCI-60 SRB screen, Renal cancer; assay type: cell-based, human
[3] = tested on: cleaved PARP in A375 cells; assay: PARP cleavage western blot; assay type: cell-based, human; settings: 12 h exposure
Summary of the method: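 A375 cells (1,000,000 per well) were seeded 24 h, then exposed to several test compound doses for 12 h before lysis in buffer with protease/phosphatase inhibitors. Protein was measured by Bradford. 60 μg lysate was run on 10% SDS-PAGE and blotted to PVDF. Blots were probed for PARP and cleaved PARP, with vinculin as loading control. Done twice.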

ERK2 = ERK2 (Rattus norvegicus, UniProt P63086); assay: in vitro radioactive kinase assay, Ets-1 phosphorylation by ERK2; assay type: biochemical
ERK2, sequence (P63086 whole entry): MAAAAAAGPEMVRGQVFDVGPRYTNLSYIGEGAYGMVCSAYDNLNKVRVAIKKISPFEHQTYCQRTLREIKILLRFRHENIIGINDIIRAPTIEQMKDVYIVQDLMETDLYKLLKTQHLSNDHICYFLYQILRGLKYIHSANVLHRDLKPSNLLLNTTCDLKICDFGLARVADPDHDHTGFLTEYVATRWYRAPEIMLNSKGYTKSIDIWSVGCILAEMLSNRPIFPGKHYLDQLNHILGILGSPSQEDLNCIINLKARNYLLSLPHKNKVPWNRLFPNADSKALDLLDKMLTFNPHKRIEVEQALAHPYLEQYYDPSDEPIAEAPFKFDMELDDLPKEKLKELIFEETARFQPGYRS
Summary of the method: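 Activated rat ERK2 (2 nM) was tested with His-Ets-1 (1–138) at 28–30 °C in HEPES pH 7.5 buffer with 11 mM MgCl2, BSA and 5% DMSO. Reactions were started with [γ-32P]ATP (10 or 100 μM).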

BT-549 = assay: cells; assay type: cell-based
[4] = tested on: BRAF-mutant A375 melanoma cells; assay: A375 cell viability, MTS assay; assay type: cell-based; settings: Homo sapiens, A-375, 72 h, read-out: A375 Cell Viability IC50
Summary of the method: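 A375 cells were kept in RPMI with 10% heat-inactivated FBS, Glutamax and penicillin/streptomycin at 37 °C in 5% CO2. 2000 cells per well were treated with a range of test compound doses for 72 h. Viability was read by MTS assay. Run in triplicate.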

NCI-H522 = assay: cells; assay type: cell-based
SF-295 = assay: cells; assay type: cell-based
ERK1 = ERK1 (Homo sapiens, UniProt P27361); assay: in vitro radioactive kinase assay, Ets-1 phosphorylation by ERK1; assay type: biochemical; settings: ERK1 IC50, 100 μM ATP, 10 μM Ets-1
ERK1, sequence (P27361 whole entry, species assumed): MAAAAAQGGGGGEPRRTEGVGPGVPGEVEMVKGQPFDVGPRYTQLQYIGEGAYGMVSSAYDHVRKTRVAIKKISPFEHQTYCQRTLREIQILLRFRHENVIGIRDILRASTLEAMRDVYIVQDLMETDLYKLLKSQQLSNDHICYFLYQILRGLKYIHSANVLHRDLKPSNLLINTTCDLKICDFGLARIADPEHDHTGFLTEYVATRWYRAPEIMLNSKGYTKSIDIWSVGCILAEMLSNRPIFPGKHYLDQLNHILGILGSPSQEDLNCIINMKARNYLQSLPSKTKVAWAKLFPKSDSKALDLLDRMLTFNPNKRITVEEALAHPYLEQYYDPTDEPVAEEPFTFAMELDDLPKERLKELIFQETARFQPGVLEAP
Summary of the method: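 Radiometric assay at 28–30 °C in 25 mM HEPES pH 7.5, 50 mM KCl, 0.1 mM EDTA/EGTA, 2 mM DTT, 11 mM MgCl2, 10 μg mL−1 BSA and 5% DMSO (final). 2 nM activated ERK1 was used with 10 μM His-Ets-1 (1–138). Reactions were started with [γ-32P]ATP (10 or 100 μM). IC50 came from fitting rate versus inhibitor concentration to a hyperbolic decay equation.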

RXF 393 = assay: cells; assay type: cell-based
U251 = assay: cells; assay type: cell-based
MCF7 = assay: cells; assay type: cell-based
ACHN = assay: cells; assay type: cell-based
OVCAR-8 = assay: cells; assay type: cell-based
T-47D = assay: cells; assay type: cell-based

Q: For `O=C1c2ccccc2C(=O)c2c1oc1c2c(=O)[nH]c2ccc(Cl)cc21` [3b, 2-Chloronaphtho[2′,3′:4,5]furo[3,2-c]quinoline-6,7,12(5H)-trione], which “Growth percent (G%)” value (HL-60 (TB); HL-60(TB), 10^−5 M, 48 h) is on record?
A: 94.52%

Q: And the TGI (HL-60 (TB); HL-60 (TB), five-dose)?
A: 5.25 µM

Q: And the GI50 (HL-60 (TB); Homo sapiens, HL-60)?
A: 1.7 µM

Q: And the CC50 (HL-60 (TB); Homo sapiens, HL-60, read-out: LC50)?
A: 34.8 µM

Q: What about the GI50 (M14; Homo sapiens, M14) of the same compound?
A: 0.4 µM

Q: And the CC50 (M14; Homo sapiens, M14, read-out: LC50)?
A: 4.57 µM

Q: What about the “Growth percent (G%)” value (M14; M14, 10^−5 M, 48 h) of the same compound?
A: 10.44%

Q: And the TGI (M14; M14, five-dose)?
A: 1.51 µM

Q: And the “Growth percent (G%)” value (HCT-116; HCT-116, 10^−5 M, 48 h)?
A: −12.24%

Q: What about the TGI (HCT-116; HCT-116, five-dose) of the same compound?
A: 1.10 µM

Q: What about the GI50 (HCT-116; Homo sapiens, HCT-116) of the same compound?
A: 0.31 µM

Q: And the CC50 (HCT-116; Homo sapiens, HCT-116, read-out: LC50)?
A: 4.57 µM

Q: What about the GI50 (UACC-62; Homo sapiens, UACC-62) of the same compound?
A: 0.28 µM

Q: And the CC50 (UACC-62; Homo sapiens, UACC-62, read-out: LC50)?
A: 3.98 µM

Q: What about the “Growth percent (G%)” value (UACC-62; UACC-62, 10^−5 M, 48 h) of the same compound?
A: 75.08%

Q: And the TGI (UACC-62; UACC-62, five-dose)?
A: 1.15 µM

Q: And the “phosphorylation of ERK substrates (p90RSK and ELK), in words” value ([1]; A375, 0.5–25 μM, EGF stimulation)?
A: dose-dependent inhibition

Q: What about the “concentration enough to inhibit ELK phosphorylation” value ([1]; A375, 12 h, then EGF 100 nM) of the same compound?
A: 10 µM

Q: What about the “concentration enough to inhibit p-90RSK phosphorylation” value ([1]; A375, 12 h, then EGF 100 nM) of the same compound?
A: 25 µM

Q: And the “effect on ERK or MKK½ phosphorylation or the JNK pathway” value ([1]; A375, EGF stimulation)?
A: no effect

Q: And the GI50 (SF-539; Homo sapiens, SF-539)?
A: 0.23 µM

Q: And the CC50 (SF-539; Homo sapiens, SF-539, read-out: LC50)?
A: 2.09 µM

Q: What about the “Growth percent (G%)” value (SF-539; SF-539, 10^−5 M, 48 h) of the same compound?
A: −27.99%

Q: What about the TGI (SF-539; SF-539, five-dose) of the same compound?
A: 0.56 µM

Q: And the GI50 (MDA-MB-435; Homo sapiens, MDA-MB-435)?
A: 0.3 µM

Q: What about the CC50 (MDA-MB-435; Homo sapiens, MDA-MB-435, read-out: LC50) of the same compound?
A: 4.07 µM

Q: What about the “Growth percent (G%)” value (MDA-MB-435; MDA-MB-435, 10^−5 M, 48 h) of the same compound?
A: 10.25%

Q: And the TGI (MDA-MB-435; MDA-MB-435, five-dose)?
A: 1.20 µM

Q: And the “A375 real time proliferation (growth confluence), in words” value (A375 cells)?
A: dose-dependent inhibition

Q: What about the “caspase 3/7 activity in A375” value [2] of the same compound?
A: activation of caspase 3/7

Q: And the “Growth percent (G%)” value (EKVX; 10^−5 M, 48 h)?
A: 15.17%

Q: What about the GI50 (EKVX; Homo sapiens) of the same compound?
A: 0.25 µM

Q: What about the CC50 (EKVX; Homo sapiens, read-out: LC50) of the same compound?
A: 26.3 µM

Q: What about the TGI (EKVX; five-dose) of the same compound?
A: 2.45 µM

Q: And the “Growth percent (G%)” value (A498; A498, 10^−5 M, 48 h)?
A: 80.44%

Q: And the TGI (A498; A498, five-dose)?
A: 0.95 µM

Q: And the GI50 (A498; Homo sapiens, A498)?
A: 0.21 µM

Q: What about the CC50 (A498; Homo sapiens, A498, read-out: LC50) of the same compound?
A: 3.55 µM

Q: What about the “level of cleaved PARP in A375” value [3] of the same compound?
A: elevated level

Q: What about the “effect of excess Ets-1 (100 μM) on inhibition of ERK2” value (ERK2; 5 μM inhibitor, 100 μM vs 10 μM Ets-1, 100 μM ATP) of the same compound?
A: did not rescue

Q: And the IC50 (ERK2; ERK2 IC50, 10 μM ATP)?
A: 0.2 ± 0.01 µM

Q: And the IC50 (ERK2; ERK2 IC50, 100 μM ATP, 10 μM Ets-1)?
A: 0.6 ± 0.1 µM

Q: What about the IC50 (ERK2; ERK2 IC50 at 100 μM ATP /10mM Ets-1, Table 4, 100 μM ATP /10mM Ets-1) of the same compound?
A: 0.6 ± 0.1 µM

Q: And the “Growth percent (G%)” value (BT-549; BT-549, 10^−5 M, 48 h)?
A: 37.99%

Q: And the TGI (BT-549; BT-549, five-dose)?
A: 1.32 µM

Q: What about the GI50 (BT-549; Homo sapiens, BT-549) of the same compound?
A: 0.3 µM

Q: What about the CC50 (BT-549; Homo sapiens, BT-549, read-out: LC50) of the same compound?
A: 6.76 µM

Q: And the IC50 [4]?
A: 3.7 ± 0.6 µM

Q: And the GI50 (NCI-H522; Homo sapiens, NCI-H522)?
A: 0.32 µM

Q: What about the CC50 (NCI-H522; Homo sapiens, NCI-H522, read-out: LC50) of the same compound?
A: 8.13 µM

Q: And the “Growth percent (G%)” value (NCI-H522; NCI-H522, 10^−5 M, 48 h)?
A: −16.76%

Q: What about the TGI (NCI-H522; NCI-H522, five-dose) of the same compound?
A: 1.38 µM

Q: What about the GI50 (SF-295; Homo sapiens, SF-295) of the same compound?
A: 0.63 µM

Q: And the CC50 (SF-295; Homo sapiens, SF-295, read-out: LC50)?
A: 6.61 µM

Q: And the “Growth percent (G%)” value (SF-295; SF-295, 10^−5 M, 48 h)?
A: −1.34%

Q: What about the TGI (SF-295; SF-295, five-dose) of the same compound?
A: 2.29 µM

Q: And the IC50 (ERK1)?
A: 0.5 ± 0.09 µM

Q: What about the GI50 (RXF 393; Homo sapiens, RXF 393) of the same compound?
A: 0.21 µM

Q: What about the CC50 (RXF 393; Homo sapiens, RXF 393, read-out: LC50) of the same compound?
A: 2.51 µM

Q: What about the “Growth percent (G%)” value (RXF 393; RXF 393, 10^−5 M, 48 h) of the same compound?
A: −46.34%

Q: And the TGI (RXF 393; RXF 393, five-dose)?
A: 0.58 µM

Q: What about the GI50 (U251; Homo sapiens, U-251) of the same compound?
A: 0.27 µM

Q: What about the CC50 (U251; Homo sapiens, U-251, read-out: LC50) of the same compound?
A: 2.82 µM

Q: What about the “Growth percent (G%)” value (U251; U251, 10^−5 M, 48 h) of the same compound?
A: −77.55%

Q: And the TGI (U251; U251, five-dose)?
A: 0.76 µM

Q: And the GI50 (MCF7; Homo sapiens, MCF7)?
A: 0.23 µM

Q: What about the CC50 (MCF7; Homo sapiens, MCF7, read-out: LC50) of the same compound?
A: 18.6 µM

Q: And the “Growth percent (G%)” value (MCF7; MCF7, 10^−5 M, 48 h)?
A: 0.70%

Q: What about the TGI (MCF7; MCF7, five-dose) of the same compound?
A: 1.05 µM

Q: What about the “Growth percent (G%)” value (ACHN; 10^−5 M, 48 h) of the same compound?
A: −14.18%

Q: What about the GI50 (ACHN; Homo sapiens) of the same compound?
A: 0.2 µM

Q: What about the CC50 (ACHN; Homo sapiens, read-out: LC50) of the same compound?
A: 2.63 µM

Q: And the TGI (ACHN; five-dose)?
A: 0.58 µM

Q: And the GI50 (OVCAR-8; Homo sapiens, OVCAR-8)?
A: 0.39 µM

Q: What about the CC50 (OVCAR-8; Homo sapiens, OVCAR-8, read-out: LC50) of the same compound?
A: 30.2 µM

Q: What about the “Growth percent (G%)” value (OVCAR-8; OVCAR-8, 10^−5 M, 48 h) of the same compound?
A: −27.45%

Q: And the TGI (OVCAR-8; OVCAR-8, five-dose)?
A: 2.29 µM

Q: What about the GI50 (T-47D; Homo sapiens, T47D) of the same compound?
A: 0.26 µM

Q: And the CC50 (T-47D; Homo sapiens, T47D, read-out: LC50)?
A: 5.13 µM

Q: And the “Growth percent (G%)” value (T-47D; T-47D, 10^−5 M, 48 h)?
A: −58.11%

Q: What about the TGI (T-47D; T-47D, five-dose) of the same compound?
A: 0.98 µM

From PMC6543826 (Bioorganic chemistry, 2018)
